In ChEMBL document CHEMBL1122854, “Novel bis[1,6-dihydro-6,6-dimethyl-1,3,5-triazine-2,4-diamines] as antitrypanosomal agents” (1985):

Assays:
Type in all cases: functional
[1] = system: Trypanosoma brucei rhodesiense; experiment: Antitrypanosomal activity against Trypanosoma rhodesiense infections in mice, 424 mg/kg administered subcutaneously; details: route subcutaneous
In short: (§1)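 IUR/HA Swiss mice (six weeks old, 30-32 g) infected i.p. with Wellcome CT strain T. rhodesiense. A single subcutaneous dose in peanut oil was given about 2 h after inoculation, with five mice per dose level. Positive control was stilbamidine or 2-hydroxystilbamidine isethionate at 40 mg/kg. Deaths before day 4 were scored toxic, and 30-day survivors cured.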

Mus musculus [2] = experiment: Antitrypanosomal activity was evaluated against Trypanosoma rhodesiense infections in mice, at dose 26 mg/kg, administered subcutaneously; details: route subcutaneous; in short: as §1
[3] = system: Trypanosoma brucei rhodesiense; experiment: Antitrypanosomal activity was evaluated against Trypanosoma rhodesiense infections in mice, at dose 106 mg/kg, administered subcutaneously; details: route subcutaneous; in short: as §1
[4] = system: Trypanosoma brucei rhodesiense; experiment: Antitrypanosomal activity was evaluated against Trypanosoma rhodesiense infections in mice, at dose 1.6 mg/kg, administered subcutaneously; details: route subcutaneous
In short: (§2)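 Six-week-old IUR/HA Swiss mice (30-32 g), 5 per dose, infected ip with 0.5 mL of a 1:50 000 dilution of heparinized heart blood from donor mice infected 3 days before (Wellcome CT strain). Single sc dose in peanut oil about 2 h post-inoculation. Deaths before day 4 counted toxic. ΔMST versus untreated controls; survivors at 30 days counted cured.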

[5] = system: Trypanosoma brucei rhodesiense; experiment: Anti-trypanosomal activity against Trypanosoma rhodesiense infections in mice, 26 mg/kg administered subcutaneously; details: route subcutaneous; in short: as §2
[6] = system: Trypanosoma brucei rhodesiense; experiment: Antitrypanosomal activity against Trypanosoma rhodesiense infections in mice, 3.3 mg/kg administered subcutaneously; details: route subcutaneous; in short: as §2
[7] = system: Trypanosoma brucei rhodesiense; experiment: Antitrypanosomal activity against Trypanosoma rhodesiense infections in mice, 6.6 mg/kg administered subcutaneously; details: route subcutaneous; in short: as §2
Mus musculus [8] = experiment: Antitrypanosomal activity was evaluated against Trypanosoma rhodesiense infections in mice, at dose 26 mg/kg, administered subcutaneously;Cures; details: route subcutaneous; in short: as §1
[9] = system: Trypanosoma brucei rhodesiense; experiment: (§3) Antitrypanosomal activity was evaluated against Trypanosoma rhodesiense infections in mice, at dose 26 mg/kg, administered subcutaneously;Toxic; details: route subcutaneous; in short: as §1
Mus musculus [10] = experiment: (§4) Antitrypanosomal activity was evaluated against Trypanosoma rhodesiense infections in mice, at dose 53 mg/kg, administered subcutaneously; details: route subcutaneous; in short: as §1
Mus musculus [11] = experiment: as §3; details: route subcutaneous; in short: as §1
Mus musculus [12] = experiment: Antitrypanosomal activity was evaluated against Trypanosoma rhodesiense infections in mice, at dose 13 mg/kg, administered subcutaneously;Toxic; details: route subcutaneous; in short: as §1
[13] = system: Trypanosoma brucei rhodesiense; experiment: (§5) Antitrypanosomal activity was evaluated against Trypanosoma rhodesiense infections in mice, at dose 106 mg/kg, administered subcutaneously;Toxic; details: route subcutaneous; in short: as §1
[14] = system: Trypanosoma brucei rhodesiense; experiment: Antitrypanosomal activity against Trypanosoma rhodesiense infections in mice, 106 mg/kg administered subcutaneously; details: route subcutaneous; in short: as §2
Mus musculus [15] = experiment: Antitrypanosomal activity was evaluated against Trypanosoma rhodesiense infections in mice, at dose 424 mg/kg, administered subcutaneously; Cures; details: route subcutaneous; in short: as §1
Mus musculus [16] = experiment: Antitrypanosomal activity was evaluated against Trypanosoma rhodesiense infections in mice, at dose 53 mg/kg, administered subcutaneously;Cures; details: route subcutaneous; in short: as §1
Mus musculus [17] = experiment: as §5; details: route subcutaneous; in short: as §1
Mus musculus [18] = experiment: (§6) Antitrypanosomal activity was evaluated against Trypanosoma rhodesiense infections in mice, at dose 212 mg/kg, administered subcutaneously; details: route subcutaneous; in short: as §1
[19] = system: Trypanosoma brucei rhodesiense; experiment: as §4; details: route subcutaneous; in short: as §2
Mus musculus [20] = experiment: Antitrypanosomal activity was evaluated against Trypanosoma rhodesiense infections in mice, at dose 6.6 mg/kg, administered subcutaneously;Cures; details: route subcutaneous; in short: as §1
Mus musculus [21] = experiment: Antitrypanosomal activity was evaluated against Trypanosoma rhodesiense infections in mice, at dose 424 mg/kg, administered subcutaneously;Cures; details: route subcutaneous; in short: as §1
Mus musculus [22] = experiment: Antitrypanosomal activity was evaluated against Trypanosoma rhodesiense infections in mice, at dose 6.6 mg/kg, administered subcutaneously;Toxic; details: route subcutaneous; in short: as §1
Mus musculus [23] = experiment: Antitrypanosomal activity was evaluated against Trypanosoma rhodesiense infections in mice, at dose 26 mg/kg, administered orally;Toxic; details: in the assay text read “administered subcutaneously” for “administered orally”
Mus musculus [24] = experiment: Antitrypanosomal activity was evaluated against Trypanosoma rhodesiense infections in mice, at dose 106 mg/kg, administered orally; details: route oral
Mus musculus [25] = experiment: Antitrypanosomal activity was evaluated against Trypanosoma rhodesiense infections in mice, at dose 212 mg/kg, administered orally; details: route oral
Mus musculus [26] = experiment: Antitrypanosomal activity was evaluated against Trypanosoma rhodesiense infections in mice, at dose 26 mg/kg, administered orally; details: route oral
Mus musculus [27] = experiment: (§7) Antitrypanosomal activity was evaluated against Trypanosoma rhodesiense infections in mice, at dose 424 mg/kg, administered orally; details: route oral
Mus musculus [28] = experiment: Antitrypanosomal activity was evaluated against Trypanosoma rhodesiense infections in mice, at dose 53 mg/kg, administered orally; details: route oral
Mus musculus [29] = experiment: Antitrypanosomal activity was evaluated against Trypanosoma rhodesiense infections in mice, at dose 3.3 mg/kg, administered subcutaneously; details: route subcutaneous; in short: as §2
Mus musculus [30] = experiment: Antitrypanosomal activity was evaluated against Trypanosoma rhodesiense infections in mice, at dose 6.6 mg/kg, administered subcutaneously; details: route subcutaneous; in short: as §2
Mus musculus [31] = experiment: as §7; details: route oral; remark: listed apart in the source
In short: (§8)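 Oral dosing of IUR/HA Swiss mice (six weeks old, 30-32 g) infected i.p. with Wellcome CT strain T. rhodesiense, with five mice per dose level. Survival was followed for 30 days. Deaths before day 4 were counted as toxic and 30-day survivors as cured. ΔMST is the difference in mean survival time between treated and control mice.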

Mus musculus [32] = experiment: Antitrypanosomal activity was evaluated against Trypanosoma rhodesiense infections in mice, at dose 106 mg/kg, administered orally;Toxic; in short: as §8
Mus musculus [33] = experiment: Antitrypanosomal activity was evaluated against Trypanosoma rhodesiense infections in mice, at dose 13 mg/kg, administered subcutaneously;Cures; details: route subcutaneous; in short: as §1
Mus musculus [34] = experiment: Antitrypanosomal activity was evaluated against Trypanosoma rhodesiense infections in mice, at dose 212 mg/kg, administered subcutaneously;Cures; details: route subcutaneous; in short: as §1
Mus musculus [35] = experiment: Antitrypanosomal activity was evaluated against Trypanosoma rhodesiense infections in mice, at dose 106 mg/kg, administered subcutaneously; Cures; details: route subcutaneous; in short: as §1
Mus musculus [36] = experiment: Antitrypanosomal activity was evaluated against Trypanosoma rhodesiense infections in mice, at dose 424 mg/kg, administered subcutaneously;Toxic; details: route subcutaneous; in short: as §1
Mus musculus [37] = experiment: as §6; details: route subcutaneous; in short: as §2; remark: listed apart in the source
[38] = system: Trypanosoma brucei rhodesiense; experiment: Antitrypanosomal activity was evaluated against Trypanosoma rhodesiense infections in mice, at dose 424 mg/kg, administered subcutaneously; details: route subcutaneous; in short: as §2

## Cc1ccc(N2C(N)=NC(N)=NC2(C)C)cc1N1C(N)=NC(N)=NC1(C)C.Cl.Cl
[1]
  Toxic: 5
Mus musculus [2]
  Toxic: 2
[3]
  Toxic: 5
[4]
  Delta MST: 0.2 days
[5]
  Delta MST: -0.1 days
[6]
  Delta MST: 0.2 days
[7]
  Delta MST: 0 days

## CC1(C)N=C(N)N=C(N)N1c1ccc(NC(=O)Nc2ccc(N3C(N)=NC(N)=NC3(C)C)cc2)cc1.Cl.Cl
Mus musculus [8]
  Cures: 1
[9]
  Toxic: 1
[1]
  Toxic: 5
Mus musculus [10]
  Toxic: 5
[3]
  Toxic: 5

## Cc1cc(N2C(N)=NC(N)=NC2(C)C)ccc1CCc1ccc(N2C(N)=NC(N)=NC2(C)C)cc1C.Cl.Cl
Mus musculus [11]
  Toxic: 3
[1]
  Toxic: 5
[3]
  Toxic: 5
[4]
  Delta MST: 0.8 days
[5]
  Delta MST: 1.4 days
[6]
  Delta MST: 0.4 days
[7]
  Delta MST: 1 days

## CC(C)(c1ccc(N2C(N)=NC(N)=NC2(C)C)cc1)c1ccc(N2C(N)=NC(N)=NC2(C)C)cc1.Cl.Cl
[9]
  Toxic: 1
[1]
  Toxic: 5
Mus musculus [12]
  Toxic: 1
[13]
  Toxic: 2
[14]
  Delta MST: 1.8 days
[5]
  Delta MST: 1.3 days
[7]
  Delta MST: 0.9 days

## CC1(C)N=C(N)N=C(N)N1c1ccc(Cc2ccc(N3C(N)=NC(N)=NC3(C)C)cc2)cc1.Cl.Cl
Mus musculus [8]
  Cures: 1
Mus musculus [15]
  Cures: 5
Mus musculus [16]
  Cures: 2
Mus musculus [17]
  Toxic: 2
Mus musculus [18]
  Toxic: 5
[14]
  Delta MST: 8 days
[5]
  Delta MST: 4 days
[19]
  Delta MST: 6.5 days

## CC1(C)N=C(N)N=C(N)N1c1ccc(CCc2cccc(N3C(N)=NC(N)=NC3(C)C)c2)cc1.Cl.Cl
Mus musculus [20]
  Cures: 1
Mus musculus [21]
  Cures: 1
Mus musculus [12]
  Toxic: 1
Mus musculus [22]
  Toxic: 1
Mus musculus [23]
  Toxic: 5
Mus musculus [24]
  Delta MST: 0.4 days
Mus musculus [25]
  Delta MST: 1.8 days
Mus musculus [26]
  Delta MST: 0 days
Mus musculus [27]
  Delta MST: 3.7 days
Mus musculus [28]
  Delta MST: 0.2 days
Mus musculus [29]
  Delta MST: 1 days
Mus musculus [30]
  Delta MST: 1.7 days

## CC1(C)N=C(N)N=C(N)N1c1ccc(Oc2ccc(Oc3ccc(N4C(N)=NC(N)=NC4(C)C)cc3)cc2)cc1.Cl.Cl
Mus musculus [31]
  Toxic: 5
Mus musculus [32]
  Toxic: 4
Mus musculus [24]
  Delta MST: 1.9 days
Mus musculus [26]
  Delta MST: 0.5 days

## CC1(C)N=C(N)N=C(N)N1c1ccc(CCc2ccc(N3C(N)=NC(N)=NC3(C)C)cc2)cc1.Cl.Cl
Mus musculus [33]
  Cures: 4
Mus musculus [34]
  Cures: 3
Mus musculus [8]
  Cures: 4
Mus musculus [35]
  Cures: 5
Mus musculus [16]
  Cures: 4
Mus musculus [36]
  Toxic: 3
Mus musculus [37]
  Delta MST: 3.8 days
[5]
  Delta MST: 7.7 days
[6]
  Delta MST: 3.2 days
[38]
  Delta MST: 0.2 days
Mus musculus [30]
  Delta MST: 3.4 days
[19]
  Delta MST: 7.8 days
